In ChEMBL document CHEMBL2062375, “Discovery of an orally efficacious inhibitor of anaplastic lymphoma kinase” (J Med Chem, 2012):
Active and inactive are the calls of the source. The calls are words filed in the database; no cut-off is given here.

Columns and labels:
[1] = molecular target: T1, ALK tyrosine kinase receptor (Homo sapiens, UniProt Q9UM73); test: Inhibition of ALK tyrosine phosphorylation in human Karpas-299 cells after 2 hrs in presence of mouse plasma; format: cell-based
[2] = molecular target: T1, ALK tyrosine kinase receptor; test: Inhibition of human ALK cytoplasmic domain expressed in baculovirus using GST-PLCgamma as substrate preincubated for 15 mins before substrate addition measured after 1 hr by time resolved fluorescence assay
[3] = Cmax in rat at 10 mg/kg, po; format: ADME, organism-based; parameters: dose 10 mg/kg, route oral; conditions: in vivo
In short: (§1)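 Rat oral dose escalation at 10, 30, 55 and 100 mg/kg. Gavage at 5 mL/kg in 40% HPβCD after an overnight fast. Serial tail-vein blood was drawn into heparinized tubes. Plasma was protein-precipitated with acetonitrile and assayed by LC-MS/MS. Cmax and AUC0–12 were derived noncompartmentally; n = 2 at 10 mg/kg.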

[4] = AUC (0 to 12 hrs) in rat 30 mg/kg, po; format: ADME, organism-based; parameters: time < 12 hr, dose 30 mg/kg, route oral; conditions: plasma; in short: as §1
[5] = Cmax in rat at 55 mg/kg, po; format: ADME, organism-based; parameters: dose 55 mg/kg, route oral; conditions: in vivo; in short: as §1
[6] = Cmax in rat at 100 mg/kg, po; format: ADME, organism-based; parameters: dose 100 mg/kg, route oral; conditions: in vivo; in short: as §1
KARPAS-299 = test: Antitumor activity against human KARPAS299 cells expressing NPM-ALK xenografted in SCID mouse assessed as tumor stasis up to 100 mg/kg, po bid for 12 days; format: functional, organism-based; parameters: dose 100 mg/kg
[7] = AUC (0 to 12 hrs) in rat 55 mg/kg, po; format: ADME, organism-based; parameters: time < 12 hr, dose 55 mg/kg, route oral; conditions: plasma; in short: as §1
[8] = AUC (0 to 12 hrs) in rat 100 mg/kg, po; format: ADME, organism-based; parameters: time < 12 hr, dose 100 mg/kg, route oral; conditions: plasma; in short: as §1
Rattus norvegicus [9] = test: Ratio of Cmax at 10 mg/kg, po to Cmax at 100 mg/kg, po in rat; format: ADME, organism-based; conditions: in vivo
In short: (§2)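 Oral dose-escalation PK study in rats at 10, 30, 55 and 100 mg/kg. […] The ratio compares the 10 mg/kg value with the 100 mg/kg value.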

[10] = AUC (0 to 12 hrs) in rat 10 mg/kg, po; format: ADME, organism-based; parameters: time < 12 hr, dose 10 mg/kg, route oral; conditions: plasma; in short: as §1
Rattus norvegicus [11] = test: Ratio of AUC (0 to 12 h) at 10 mg/kg, po to AUC (0 to 12 h) at 100 mg/kg, po in rat; format: ADME, organism-based; conditions: in vivo; in short: as §2
[12] = Cmax in rat at 30 mg/kg, po; format: ADME, organism-based; parameters: dose 30 mg/kg, route oral; conditions: in vivo; in short: as §1

T1 sequence (Q9UM73 whole entry, the tested form may be a part): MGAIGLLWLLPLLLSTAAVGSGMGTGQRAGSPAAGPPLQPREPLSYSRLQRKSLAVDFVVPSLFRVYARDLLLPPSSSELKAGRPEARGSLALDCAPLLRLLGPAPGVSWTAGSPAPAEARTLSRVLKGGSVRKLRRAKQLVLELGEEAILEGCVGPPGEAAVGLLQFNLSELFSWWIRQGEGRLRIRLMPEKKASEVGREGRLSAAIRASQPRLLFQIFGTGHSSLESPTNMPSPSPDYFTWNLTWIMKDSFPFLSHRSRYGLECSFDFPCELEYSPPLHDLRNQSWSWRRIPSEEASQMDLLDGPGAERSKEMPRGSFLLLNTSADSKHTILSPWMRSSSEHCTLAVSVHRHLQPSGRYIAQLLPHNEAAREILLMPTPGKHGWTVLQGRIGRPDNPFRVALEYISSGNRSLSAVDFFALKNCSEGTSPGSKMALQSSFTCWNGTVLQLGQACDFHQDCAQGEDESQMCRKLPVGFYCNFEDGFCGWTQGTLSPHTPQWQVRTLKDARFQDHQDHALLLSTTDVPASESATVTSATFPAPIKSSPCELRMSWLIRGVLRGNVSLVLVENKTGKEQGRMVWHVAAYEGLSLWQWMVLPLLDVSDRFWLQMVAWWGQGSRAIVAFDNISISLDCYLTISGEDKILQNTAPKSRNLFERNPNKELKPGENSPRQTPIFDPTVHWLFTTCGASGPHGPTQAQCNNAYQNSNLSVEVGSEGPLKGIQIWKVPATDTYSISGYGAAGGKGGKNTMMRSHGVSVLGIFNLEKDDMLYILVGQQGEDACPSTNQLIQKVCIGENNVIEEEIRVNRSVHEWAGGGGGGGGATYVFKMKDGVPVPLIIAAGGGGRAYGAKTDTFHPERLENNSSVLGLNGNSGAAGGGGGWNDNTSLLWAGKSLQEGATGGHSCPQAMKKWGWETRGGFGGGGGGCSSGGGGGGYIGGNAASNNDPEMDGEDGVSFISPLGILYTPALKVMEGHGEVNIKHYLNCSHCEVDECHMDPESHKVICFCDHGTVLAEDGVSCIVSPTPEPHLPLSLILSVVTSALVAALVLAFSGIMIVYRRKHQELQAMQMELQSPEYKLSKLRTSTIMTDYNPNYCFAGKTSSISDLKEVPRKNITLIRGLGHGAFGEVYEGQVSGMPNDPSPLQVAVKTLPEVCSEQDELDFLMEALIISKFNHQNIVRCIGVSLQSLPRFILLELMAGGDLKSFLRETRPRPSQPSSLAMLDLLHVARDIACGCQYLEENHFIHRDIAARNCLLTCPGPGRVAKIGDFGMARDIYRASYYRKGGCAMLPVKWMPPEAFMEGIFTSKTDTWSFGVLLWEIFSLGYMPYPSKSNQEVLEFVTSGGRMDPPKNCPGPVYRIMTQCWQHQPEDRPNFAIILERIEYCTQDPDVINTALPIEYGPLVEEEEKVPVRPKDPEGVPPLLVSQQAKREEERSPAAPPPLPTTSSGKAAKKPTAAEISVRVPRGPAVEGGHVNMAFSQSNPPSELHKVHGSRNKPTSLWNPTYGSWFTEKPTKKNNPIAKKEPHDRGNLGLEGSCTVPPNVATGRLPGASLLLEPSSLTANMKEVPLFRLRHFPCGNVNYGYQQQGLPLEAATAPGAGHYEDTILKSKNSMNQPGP

| SMILES | IC50 [1] [nM] | IC50 [2] [nM] | Cmax [3] [ng/mL] | AUC(0-t) at 12 h [4] [ng·h/mL] | Cmax [5] [ng/mL] | Cmax [6] [ng/mL] | Activity (KARPAS-299) | AUC(0-t) at 12 h [7] [ng·h/mL] | AUC(0-t) at 12 h [8] [ng·h/mL] | Ratio (Rattus norvegicus [9]) | AUC(0-t) at 12 h [10] [ng·h/mL] | Ratio (Rattus norvegicus [11]) | Cmax [12] [ng/mL] |
| --- | --- | --- | --- | --- | --- | --- | --- | --- | --- | --- | --- | --- | --- |
| COc1c(Nc2ncc(Cl)c(N[C@H]3[C@@H](C(N)=O)[C@@H]4C=C[C@H]3C4)n2)ccc2c1CC[C@H](N1CCOCC1)CC2 | 120 | 35 | – | – | – | – | – | – | – | – | – | – | – |
| CCN1C(=O)CCCc2c1ccc(Nc1ncc(Cl)c(N[C@H]3[C@@H](C(N)=O)[C@@H]4C=C[C@H]3C4)n1)c2OC | 45 | – | 925 | 11800 | 1450 | 1550 | Active | 13800 | 14000 | 2 | 6020 | 2 | 1360 |
